Reference: ChEMBL document CHEMBL5335845, “Discovery of GLPG2737, a Potent Type 2 Corrector of CFTR for the Treatment of Cystic Fibrosis in Combination with a Potentiator and a Type 1 Co-corrector” (J Med Chem, 2024)
≈ marks a conversion by molar mass, not a printed value. Each block holds one molecule with its values, some of them ahead of it.

Assays:
[1] = Metabolic stability in human liver microsomes assessed as unbound intrinsic clearance at 1 uM incubated for 30 mins by LC-MS/MS analysis; format: ADME, Microsome; settings: 0.5 h
[2] = Metabolic stability in rat liver microsomes assessed as unbound intrinsic clearance at 1 uM incubated for 30 mins by LC-MS/MS analysis; format: ADME, Microsome; settings: 0.5 h
[3] = Metabolic stability in rat hepatocyte assessed as unbound intrinsic clearance at 1 uM incubated for 180 mins by LC-MS/MS analysis; format: ADME, cell-based; settings: hepatocytes, 3 h
[4] = Metabolic stability in human hepatocyte assessed as unbound intrinsic clearance at 1 uM incubated for 180 mins by LC-MS/MS analysis; format: ADME, cell-based; settings: hepatocytes, 3 h
[5] = Metabolic stability in dog hepatocyte assessed as unbound intrinsic clearance at 1 uM incubated for 180 mins by LC-MS/MS analysis; format: ADME, cell-based, Canis lupus familiaris; settings: hepatocytes, 3 h
[6] = Unbound clearance in Beagle dog at 5 mg/kg, po measured upto 24 hrs by LC-MS/MS analysis; format: ADME, organism-based, Canis lupus familiaris; settings: in vivo
How it was run: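 Male Beagle dogs (n = 3), iv 10 min […], then after 3-day washout oral gavage 5 or 1 mg/kg in PEG400/0.5% MC or 0.5% MC after ≥12 h fast; jugular or cephalic blood (Li-heparin) to 24 h, plasma by LC-MS/MS.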

[7] = Volume of distribution at steady state in Beagle dog at 5 mg/kg, po or 0.1 mg/kg, iv measured upto 24 hrs by LC-MS/MS analysis; format: ADME, organism-based, Canis lupus familiaris; settings: in vivo
[8] = Apparent permeability from apical to basolateral side in MDCKII-MDR1 cells at 10 uM measured after 1 hr by LC-MS/MS analysis; format: ADME, cell-based, Canis lupus familiaris; settings: dog, MDCK-MDR1
Cytochrome P450 3A4 [9] = target: T1, Cytochrome P450 3A4 (Homo sapiens, UniProt P08684); assay: Induction of CYP3A4 in human hepatocytes assessed as mRNA at 10 uM after 72 hrs by qPCR analysis relative to rifampicin; format: ADME, cell-based, Hepatocyte
T1 sequence (P08684 whole entry): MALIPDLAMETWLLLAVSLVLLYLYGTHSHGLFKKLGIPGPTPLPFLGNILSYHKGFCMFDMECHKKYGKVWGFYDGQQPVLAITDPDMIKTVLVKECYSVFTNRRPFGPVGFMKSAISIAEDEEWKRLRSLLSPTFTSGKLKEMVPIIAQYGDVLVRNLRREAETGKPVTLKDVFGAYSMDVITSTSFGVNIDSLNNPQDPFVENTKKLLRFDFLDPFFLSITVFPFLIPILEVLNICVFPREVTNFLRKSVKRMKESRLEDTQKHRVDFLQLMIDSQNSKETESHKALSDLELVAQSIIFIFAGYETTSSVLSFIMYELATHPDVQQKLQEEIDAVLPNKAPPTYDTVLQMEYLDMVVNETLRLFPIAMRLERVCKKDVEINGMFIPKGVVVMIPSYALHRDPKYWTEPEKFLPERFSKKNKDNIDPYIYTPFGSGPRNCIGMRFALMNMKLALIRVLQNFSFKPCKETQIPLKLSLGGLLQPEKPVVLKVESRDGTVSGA
How it was run: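 Single-donor cryopreserved human hepatocytes, 0.1 × 10^6 cells/well, exposed to 10 μM compound (0.1% DMSO) in triplicate for 72 h with daily renewal; RNA RT-qPCR for CYP3A4 vs endogenous control, 2^-ΔΔCT relative to vehicle, expressed as % of 10 μM rifampicin.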

[10] = Plasma clearance in Beagle dog iv measured upto 24 hrs by LC-MS/MS analysis
[11] = Intestinal permeability across apical to basolateral side in human Caco-2 cells at 10 uM measured after 1 hr by LC-MS/MS analysis; format: ADME, cell-based; settings: read-out: permeability
[12] = Unbound clearance in Sprague-Dawley rat at 5 mg/kg, po or 0.1 mg/kg, iv measured upto 24 hrs by LC-MS/MS analysis; format: ADME, organism-based; settings: in vivo
How it was run: (§1)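 Male Sprague–Dawley rats (6–8 weeks), iv tail-vein bolus 0.1 mg/kg in PEG200/water 60/40, or oral gavage 5 mg/kg suspension in 0.5% MC after ≥12 h fast; plasma (Li-heparin) sampled to 24 h, n = 3 per route, LC-MS/MS; noncompartmental analysis.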

Cytochrome P450 3A4 [13] = target: T1, Cytochrome P450 3A4; assay: Inhibition of CYP3A4 in human liver microsomes using testosterone as substrate in presence of NADPH by LC/MS/MS analysis; format: ADME, Microsome
Cytochrome P450 3A4 [14] = target: T1, Cytochrome P450 3A4; assay: Inhibition of CYP3A4 in human liver microsomes using midazolam as substrate in presence of NADPH by LC/MS/MS analysis; format: ADME, Microsome
[15] = Half life in Sprague-Dawley rat at 0.1 mg/kg, iv measured upto 24 hrs by LC-MS/MS analysis; format: ADME, organism-based; settings: in vivo; how it was run: as §1
[16] = Thermodynamic solubility of the compound in fasted simulated gastric fluid measured after 24 hrs by LC-MS/MS analysis; format: physicochemical; settings: read-out: Therm_solubility
How it was run: (§2)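 Solid compound at 1 mg/mL in fasted simulated gastric fluid or pH 7.4 buffer, stirred 24 h at room temperature, centrifuged and filtered, diluted and quantified by LC-MS/MS against standard curve.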

[17] = target: Voltage-gated inwardly rectifying potassium channel KCNH2 (Homo sapiens, UniProt Q12809); assay: Inhibition of human ERG by manual patch clamp test; format: toxicity
Chain of Voltage-gated inwardly rectifying potassium channel KCNH2 (Q12809 whole entry): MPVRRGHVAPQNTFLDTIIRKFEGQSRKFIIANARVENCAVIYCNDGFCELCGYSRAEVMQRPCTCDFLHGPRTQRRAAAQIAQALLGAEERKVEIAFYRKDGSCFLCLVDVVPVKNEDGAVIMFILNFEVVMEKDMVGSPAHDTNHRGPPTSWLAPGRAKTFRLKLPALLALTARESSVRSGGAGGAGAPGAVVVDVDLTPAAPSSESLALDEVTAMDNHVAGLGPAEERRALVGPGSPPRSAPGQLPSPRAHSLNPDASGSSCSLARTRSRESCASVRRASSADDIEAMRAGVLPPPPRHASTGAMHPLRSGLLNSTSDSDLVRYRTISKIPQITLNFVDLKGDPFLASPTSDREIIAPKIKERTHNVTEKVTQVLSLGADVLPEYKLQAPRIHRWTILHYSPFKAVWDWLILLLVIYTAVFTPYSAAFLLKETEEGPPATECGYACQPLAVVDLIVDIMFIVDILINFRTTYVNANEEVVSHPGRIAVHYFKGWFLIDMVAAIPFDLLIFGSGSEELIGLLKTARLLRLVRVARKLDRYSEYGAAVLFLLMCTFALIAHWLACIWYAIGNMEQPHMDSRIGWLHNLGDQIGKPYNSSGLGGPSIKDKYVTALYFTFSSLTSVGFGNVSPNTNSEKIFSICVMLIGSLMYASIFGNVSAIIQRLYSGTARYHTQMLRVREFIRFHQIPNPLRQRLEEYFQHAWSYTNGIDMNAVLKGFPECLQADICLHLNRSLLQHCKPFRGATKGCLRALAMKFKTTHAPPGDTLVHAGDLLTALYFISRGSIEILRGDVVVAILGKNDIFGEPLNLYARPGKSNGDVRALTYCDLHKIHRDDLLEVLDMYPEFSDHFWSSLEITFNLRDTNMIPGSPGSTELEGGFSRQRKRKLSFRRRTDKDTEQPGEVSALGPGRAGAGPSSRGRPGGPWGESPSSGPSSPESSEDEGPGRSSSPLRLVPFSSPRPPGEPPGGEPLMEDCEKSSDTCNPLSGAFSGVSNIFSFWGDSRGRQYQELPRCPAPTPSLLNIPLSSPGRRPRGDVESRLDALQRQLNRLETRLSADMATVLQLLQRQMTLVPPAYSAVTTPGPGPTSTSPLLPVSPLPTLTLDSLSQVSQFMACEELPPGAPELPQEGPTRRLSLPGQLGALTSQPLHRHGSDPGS

[18] = Plasma protein binding in dog at 5 uM measured after 4 hrs under shaking by LC-MS/MS analysis; format: ADME, cell-free, Canis lupus familiaris; settings: read-out: PPB (converted)
How it was run: (§3)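 Equilibrium dialysis of compound 5 μM (0.5% DMSO) in plasma against PBS pH 7.4, 4 h at 37 °C with shaking; matrix-matched samples, acetonitrile precipitation, LC-MS/MS; % bound from plasma and buffer peak areas.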

Sigma receptor = Sigma receptor (Homo sapiens, UniProt Q99720+Q5BJF2); assay: Inhibition of human Sigma receptor; format: protein assay
How it was run: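 Radioligand binding panel: displacement of cognate radioligand from human H1 or Sigma receptor, IC50 determined.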

[19] = Plasma protein binding in human at 5 uM measured after 4 hrs under shaking by LC-MS/MS analysis; format: ADME, cell-free; settings: read-out: PPB (converted); how it was run: as §3
[20] = Plasma protein binding in rat at 5 uM measured after 4 hrs under shaking by LC-MS/MS analysis; format: ADME, cell-free; settings: read-out: PPB (converted); how it was run: as §3
[21] = Thermodynamic solubility of the compound at pH 7.4 measured after 24 hrs by LC-MS/MS analysis; format: physicochemical; settings: buffer, read-out: Therm_solubility; how it was run: as §2
[22] = Genotoxicity in Salmonella typhimurium by Ames test; format: toxicity; settings: salmonella enterica subsp. enterica serovar typhimurium
[23] = Volume of distribution at steady state in Sprague-Dawley rat at 5 mg/kg, po or 0.1 mg/kg, iv measured upto 24 hrs by LC-MS/MS analysis; format: ADME, organism-based; settings: in vivo; how it was run: as §1
[24] = Plasma clearance in Sprague-Dawley rat at 5 mg/kg, po or 0.1 mg/kg, iv measured upto 24 hrs by LC-MS/MS analysis; format: ADME, organism-based; settings: in vivo; how it was run: as §1
[25] = Half life in Beagle dog at 0.1 mg/kg, iv measured upto 24 hrs by LC-MS/MS analysis; format: ADME, organism-based, Canis lupus familiaris; settings: in vivo
[26] = Clearance in Sprague-Dawley rat at 1 mg/kg, iv measured after 24 hrs by LC-MS/MS analysis; format: ADME, organism-based; settings: in vivo

CL free [1]: 173 mL/min/kg
CL free [2]: 180 mL/min/kg
CL free [3]: 305 mL/min/kg
SMILES: COc1ccc(-c2cc(C(=O)O)nc3c2c(C)nn3-c2ccccc2)cc1

CL free [1]: < 59.8 mL/min/kg
CL free [2]: 182 mL/min/kg
CL free [3]: 263 mL/min/kg
SMILES: COc1ccc(-c2cc(C(=O)O)nc3c2c(C)nn3-c2ccc(C)cc2)cc1

CL free [1]: < 28.3 mL/min/kg
CL free [2]: < 43.3 mL/min/kg
CL free [3]: 67 mL/min/kg
CL free [4]: < 45.7 mL/min/kg
SMILES: Cc1nn(-c2ccccc2)c2nc(C(=O)O)cc(-c3ccc(N4CCOCC4)cc3)c12

CL free [5]: < 24.8 mL/min/kg
CL free [6]: 178 mL/min/kg
Vdss [7]: 1.37 L/kg
Papp A→B at 1 h, 10 µM [8]: 5.45 ×10⁻⁶ cm/s
Activity (Cytochrome P450 3A4 [9]): 4%
clearance [10]: 3.5 mL/min/kg
Papp A→B at 1 h, 10 µM [11]: 24.5 ×10⁻⁶ cm/s
CL free [3]: 66.2 mL/min/kg
CL free [12]: 333 mL/min/kg
CL free [4]: < 12.8 mL/min/kg
IC50 (Cytochrome P450 3A4 [13]): > 100 µM
IC50 (Cytochrome P450 3A4 [14]): > 100 µM
half-life [15]: 3.45 h
solubility thermodynamic at 24 h [16]: 10.9 µg/mL (≈ 20.5 µM)
fraction unbound at 4 h, 5 µM [18]: 0.025
IC50 (Sigma receptor): 0.36 µM
fraction unbound at 4 h, 5 µM [19]: 0.02
fraction unbound at 4 h, 5 µM [20]: 0.016
solubility thermodynamic at 24 h [21]: 9.9 µg/mL (≈ 18.7 µM)
Vdss [23]: 1.38 L/kg
CL [24]: 5.33 mL/min/kg
half-life [25]: 5.4 h
SMILES: COC1CCN(c2cc(C(=O)NS(=O)(=O)N(C)C)nc3c2c(C2CCC2)nn3-c2ccc(F)cc2)CC1
inhibition (INH) [17]: Not Active
Activity [22]: Non-Toxic

CL free [5]: 31.7 mL/min/kg
CL free [3]: 49 mL/min/kg
CL free [4]: < 11 mL/min/kg
CL [24]: 3.17 mL/min/kg
SMILES: CN(C)S(=O)(=O)NC(=O)c1cc(N2CCC(N3CCOCC3)CC2)c2c(C3CCC3)nn(-c3ccc(F)cc3)c2n1

Activity (Cytochrome P450 3A4 [9]): 9%
CL free [3]: < 11.5 mL/min/kg
SMILES: CS(=O)(=O)NC(=O)c1cc(N2CCC(N3CCOCC3)CC2)c2c(C3CCC3)nn(-c3ccc(F)cc3)c2n1

CL [26]: 0.41 mL/min/kg
SMILES: CS(=O)(=O)NC(=O)c1cc(-c2ccc(N3CCC(C#N)CC3)nc2)c2c(C3CCC3)nn(-c3ccccc3)c2n1

CL [26]: 3.3 mL/min/kg
SMILES: O=C(O)c1cc(-c2ccc(N3CCOCC3)cc2)c2c(C3CCC3)nn(-c3ccccc3)c2n1
